Test results published in ChEMBL document CHEMBL5360619.
Activity calls are given as the source filed them. No cut-off for these calls is given here.

How the values were obtained:
Cytochrome P450 3A4 [1] = target: T1, Cytochrome P450 3A4 (Homo sapiens, UniProt P08684); test: Inhibition of CYP3A4 in human liver microsomes using testosterone as substrate incubated for 30 mins in presence of NADPH by LC-MS/MS analysis; format: ADME, Microsome
Procedure, shortened: (§1)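 Human liver microsomes 0.2 mg/mL in 100 mM phosphate pH 7.4; compound final 1, 10 and 100 μM (1% DMSO). Substrates: midazolam 5 μM (10 min) or testosterone 50 μM (30 min). Started with NADPH, stopped with ice-cold acetonitrile containing internal standard; LC–MS/MS.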

[2] = Apparent permeability across apical to basolateral side in human Caco-2 cells at 2 uM by LC-MS/MS analysis; format: ADME, cell-based
Procedure, shortened: (§2)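 Caco-2 monolayers grown on permeable filters, used day 21. Drug solution 2 μM in prewarmed HBSS applied apical or basolateral, pH 7.4 both sides, 37 °C, stirring 500 rpm; 5 μM enalaprilat as integrity control. Receiver sampled at 30 min, donor sampled for mass balance; LC–MS/MS with warfarin internal standard.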

[3] = Efflux ratio of apparent permeability across […] side in human Caco-2 cells at 2 uM by LC-MS/MS analysis; format: ADME, cell-based; conditions: caco-2, 2 µM; procedure, shortened: as §2
Cytochrome P450 3A4 [4] = target: T1, Cytochrome P450 3A4; test: Inhibition of CYP3A4 in human liver microsomes using midazolam as substrate incubated for 10 mins in presence of NADPH by LC-MS/MS analysis; format: ADME, Microsome; procedure, shortened: as §1
[5] = Therapeutic index, ratio of LD50 for human IMR-90 cells to IC50 for antimycobacterial activity against Mycobacterium tuberculosis Erdman; format: toxicity; conditions: read-out: TI
Procedure, shortened: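 LD50 from 48 h MTT assay in HEK 293, BEAS-2B or IMR-90 cells divided by MABA IC50 against Mtb.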

[6] = test system: Mycobacterium tuberculosis; test: Inhibition of biofilm formation in Mycobacterium tuberculosis Erdman assessed as inhibition of biofilm pellicle formation at 2.5 to 50 uM pretreated for 3 weeks under low oxygen and further treated for 3 weeks under aerated condition in presence of 0.05% tyloxapol by optical density based analysis; format: functional, organism-based; conditions: dose 2.5-50 µM, time 6.0 weeks
Procedure, shortened: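 Pellicle assay with 0.05% tyloxapol added to each well to prevent biofilm; otherwise Sauton's medium inoculated with Mtb plus compound, sealed airtight 3 weeks at 37 °C, 5% CO2, then opened for 3 weeks aerobic.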

RAW264.7 = test: Cytotoxicity against mouse RAW264.7 cells assessed as reduction in cell viability at 0.01 to 10 uM incubated for 5 days by SYTO 60 dye based automated high-content fluorescent microscopic analysis; format: toxicity; conditions: raw264.7, 120 h, dose 0.01-10 µM, time 5 day
Procedure, shortened: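 RAW 264.7 cells in RPMI-1640 with 10% heat-inactivated FBS, 20,000 cells/well added to compounds acoustically dispensed from DMSO stocks, DMSO backfill; 5 days at 37 °C, 5% CO2. SYTO 60 staining, four confocal images per well, total cell number counted; dose–response plotted.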

CYP3A4 [7] = test: Selectivity index, ratio of IC50 for CYP3A4 in human liver microsomes using midazolam as substrate to IC50 for antimycobacterial activity against Mycobacterium tuberculosis Erdman; format: toxicity; conditions: probe midazolam, read-out: Ratio IC50
CYP3A4 [8] = test: Selectivity index, ratio of IC50 for CYP3A4 in human liver microsomes using testosterone as substrate to IC50 for antimycobacterial activity against Mycobacterium tuberculosis Erdman; format: toxicity; conditions: probe testosterone, read-out: Ratio IC50
[9] = test system: Mycobacterium tuberculosis; test: (§3) Antimycobacterial activity against Mycobacterium tuberculosis H37Rv expressing GFP infected in mouse RAW264.7 cells assessed as inhibition of intracellular mycobacterial growth by measuring reduction in bacterial area per infected cells incubated for 5 days by SYTO 60 dye based automated high-content fluorescent microscopic analysis; format: functional, organism-based; conditions: time 5.0 day
Procedure, shortened: (§4)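 RAW 264.7 macrophages infected with GFP-expressing H37Rv for 3 h at 37 °C with shaking, washed by centrifugation, then seeded at 20,000 cells/well onto compounds dispensed acoustically from DMSO stocks, DMSO backfill. Incubated 5 days at 37 °C, 5% CO2, stained with SYTO 60, four confocal images per well; percentage of infected cells and bacterial area per infected cell scored. IC50 from dose–response; four replicates.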

[10] = Cytotoxicity against human Calu-3 cells assessed as reduction in cellular ATP level incubated for 72 hrs by celltiter-glo assay; format: toxicity, cell-based; conditions: read-out: LD50
Procedure, shortened: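 Calu-3 cells (DMEM, 10% FBS) plated 10,000/well for 18 h, then medium switched to 2% FBS; eight twofold doses 250 down to […], compounds as imidazole salts in DMSO with IMD/DMSO controls.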

[11] = test system: Mycobacterium tuberculosis; test: as §3, with “percentage of” for “bacterial area per”; format: functional, organism-based; conditions: time 5.0 day; procedure, shortened: as §4
[12] = Solubility of compound in tween-free sauton's medium; format: physicochemical

T1 sequence (P08684 whole entry): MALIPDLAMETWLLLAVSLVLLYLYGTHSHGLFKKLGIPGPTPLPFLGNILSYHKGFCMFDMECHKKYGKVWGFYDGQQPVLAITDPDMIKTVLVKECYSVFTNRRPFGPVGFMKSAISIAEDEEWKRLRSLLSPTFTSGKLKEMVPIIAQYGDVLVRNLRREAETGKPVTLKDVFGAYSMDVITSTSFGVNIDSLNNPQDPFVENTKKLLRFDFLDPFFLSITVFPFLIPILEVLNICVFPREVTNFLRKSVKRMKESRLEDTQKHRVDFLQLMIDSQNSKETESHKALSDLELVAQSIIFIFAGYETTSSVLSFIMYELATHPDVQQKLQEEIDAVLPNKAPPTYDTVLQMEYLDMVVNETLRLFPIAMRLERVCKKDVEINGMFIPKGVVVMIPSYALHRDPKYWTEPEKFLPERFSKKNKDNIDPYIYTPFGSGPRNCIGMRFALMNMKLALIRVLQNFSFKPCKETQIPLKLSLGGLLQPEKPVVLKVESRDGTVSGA

Structure (SMILES): CC(C)(C)c1ccc(-c2nnc(SCc3cc(=O)n4c(c3C3CC3)SCC4C(=O)O)o2)cc1 (racemic)
- IC50 (Cytochrome P450 3A4 [1]): > 100 µM
- Papp A→B at 2 µM [2]: 0.88 ×10⁻⁶ cm/s
- Ratio [3]: 1.5
- IC50 (Cytochrome P450 3A4 [4]): > 100 µM

Structure (SMILES): O=C(O)C1CSc2c(C3CC3)c(-c3cc(-c4ccc5ccccc5c4)no3)cc(=O)n21.c1c[nH]cn1 (racemic)
- selectivity ratio [5]: 168
- inhibition [6]: inactive
- Activity (RAW264.7): Non-Toxic
- selectivity ratio (CYP3A4 [7]): ≥ 16
- selectivity ratio (CYP3A4 [8]): ≥ 16
- Activity [9]: Active
- CC50 at 72 h [10]: > 250 µM
- Activity [11]: Active

Structure (SMILES): O=C(O)C1CSc2c(C3CC3)c(Cc3cccc4ccccc34)cc(=O)n21.c1c[nH]cn1 (racemic)
- Activity (RAW264.7): Non-Toxic
- selectivity ratio (CYP3A4 [7]): ≥ 16
- selectivity ratio (CYP3A4 [8]): ≥ 16

Structure (SMILES): O=C(O)C1CSc2c(C3CC3)c(CSc3nnc(-c4cccc(C(F)(F)F)c4)o3)cc(=O)n21 (racemic)
- solubility [12]: Insoluble

Structure (SMILES): CC(C)(C)c1ccc(-n2cc(-c3cc(=O)n4c(c3C3CC3)SCC4C(=O)O)nn2)cc1 (racemic)
- IC50 (Cytochrome P450 3A4 [1]): > 100 µM
- IC50 (Cytochrome P450 3A4 [4]): > 100 µM

Structure (SMILES): O=C(O)C1CSc2c(C3CC3)c(-c3cc(-c4ccccc4)no3)cc(=O)n21 (racemic)
- solubility [12]: Insoluble
